Article PMC10552104 (ACS Omega, 2023)

How the values were obtained:
Assay type in all cases: cell-based
[1] = system: DU145 prostate cancer cell line; experiment: MTT cytotoxicity assay, DU145; conditions: Homo sapiens, DU-145, 24 h, read-out: IC50 DU145
Method in brief: (§1)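 IC50 values in μM, reported as mean ± S.D. from the table footnote; the same footnote covers the three cancer lines and the normal CHO–K1 line. The full series of test compounds was screened on each line.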

[2] = system: HepG2 hepatocellular carcinoma cells; experiment: MTT cytotoxicity assay, HepG2; conditions: Homo sapiens, HepG2, 24 h, read-out: IC50 HepG2
Method in brief: as §1

[3] = system: B16 melanoma cancer cell line; experiment: MTT cytotoxicity assay, B16; conditions: Mus musculus, B16, 24 h, read-out: IC50 B16
Method in brief: as §1

Compound	IC50 [1]	IC50 [2]	IC50 [3]
c1ccc(C(c2c[nH]c3ccccc23)c2c[nH]c3ccccc23)cc1 [1a, 3,3′-(Phenylmethylene)bis(1H-indole)]	5.24 ± 0.67 µM	4.62 ± 0.03 µM	9.88 ± 1.19 µM
COc1ccc2[nH]cc(C(c3ccc(C)cc3)c3c[nH]c4ccc(OC)cc34)c2c1 [1c, 3,3′-(p-Tolylmethylene)bis(5-methoxy-1H-indole)]	2.02 ± 0.74 µM	5.47 ± 0.56 µM	36 ± 1.09 µM
COc1ccc(C(c2c[nH]c3ccc(C#N)cc23)c2c[nH]c3ccc(C#N)cc23)cc1 [1g, 3,3′-((4-Methoxyphenyl)methylene)bis(1H-indole-5-carbonitrile)]	8.13 ± 0.77 µM	6.33 ± 1.8 µM	9.82 ± 0.52 µM
COc1ccc(C(c2c(-c3ccccc3)[nH]c3ccccc23)c2c(-c3ccccc3)[nH]c3ccccc23)cc1OC [1i, 3,3′-((3,4-Dimethoxyphenyl)methylene)bis(2-phenyl-1H-indole)]	10.3 ± 0.87 µM	7.43 ± 1.6 µM	15.9 ± 0.25 µM
O=[N+]([O-])c1ccc(C(c2c[nH]c3ccccc23)c2c[nH]c3ccccc23)cc1 [1k, 3,3′((4-Nitrophenyl)methylene)bis(1H-indole)]	1.09 ± 0.92 µM	5.28 ± 0.24 µM	29.2 ± 2.38 µM
c1ccc2c(C(c3c[nH]c4ccccc34)c3c[nH]c4ccccc34)cccc2c1 [1m, 3,3′-(Naphthalen-1-ylmethylene)bis(1H-indole)]	8.18 ± 0.74 µM	7.54 ± 1.19 µM	9.49 ± 1.97 µM
c1ccc2c(C(c3c[nH]c4ccccc34)c3c[nH]c4ccccc34)c3ccccc3cc2c1 [1n, 3,3′-(Anthracen-9-ylmethylene)bis(1H-indole)]	6.87 ± 1.06 µM	11.9 ± 0.1 µM	13.6 ± 0.92 µM
c1coc(C(c2c[nH]c3ccccc23)c2c[nH]c3ccccc23)c1 [1o, 3,3′-(Furan-2-ylmethylene)bis(1H-indole)]	60.8 ± 1.24 µM	5.87 ± 0.3 µM	16.1 ± 0.79 µM
Brc1ccc2[nH]cc(C(c3ccco3)c3c[nH]c4ccc(Br)cc34)c2c1 [1p, 3,3′-(Furan-2-ylmethylene)bis(5-bromo-1H-indole)]	19.4 ± 0.88 µM	11.4 ± 1.37 µM	19.7 ± 0.87 µM
c1ccc(-c2[nH]c3ccccc3c2C(c2ccco2)c2c(-c3ccccc3)[nH]c3ccccc23)cc1 [1q, 3,3′-(Furan-2-ylmethylene)bis(2-phenyl-1H-indole)]	39.5 ± 1.02 µM	5 ± 0.01 µM	23.5 ± 7 µM
Cc1[nH]c2ccccc2c1C(c1cccs1)c1c(C)[nH]c2ccccc12 [1r, 3,3′-(Thiophen-2-ylmethylene)bis(2-methyl-1H-indole)]	21.2 ± 2.01 µM	5.82 ± 0.5 µM	15.7 ± 2.1 µM
COc1cc(C(c2c[nH]c3ccccc23)c2c[nH]c3ccccc23)cc(OC)c1O [1s, 4-(Di(1H-indol-3-yl)methyl)-2,6-dimethoxyphenol]	22.6 ± 0.98 µM	7.01 ± 0.53 µM	7.02 ± 0.32 µM
COc1ccc(C(c2c[nH]c3ccccc23)c2c[nH]c3ccccc23)cc1OC [1t, 3,3′-((3,4-Dimethoxyphenyl)methylene)bis(1H-indole)]	12.2 ± 0.96 µM	8.12 ± 0.87 µM	8.14 ± 1.45 µM
COc1cccc2c1C(=O)c1c(O)c3c(c(O)c1C2=O)C[C@@](O)(C(=O)CO)C[C@@H]3O[C@H]1C[C@H](N)[C@H](O)[C@H](C)O1 [doxorubicin, reference compound]	0.7 ± 0.13 µM	0.6 ± 0.12 µM	0.8 ± 0.12 µM
